A selection: hits, their analogues and other compounds. The true share with any hit is near 2.1%.
Runt-SMMHC FRET: Runt domain-CBFb-SMMHC interaction inhibition; AID 1434; 0.74% of 220,000 active; Cerulean-Runt/Venus-CBFb-SMMHC FRET ratio 530/480, 1 h; inhibition, % at 20 µM;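 active means mean inhibition across duplicate retests at 20 µM reaching about 50%, limit read from the data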;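 further: inhibitors lower the FRET ratio by blocking Runt binding to CBFb-SMMHC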
Target sequence (Q01196 whole entry, looked up, the tested form may be a part): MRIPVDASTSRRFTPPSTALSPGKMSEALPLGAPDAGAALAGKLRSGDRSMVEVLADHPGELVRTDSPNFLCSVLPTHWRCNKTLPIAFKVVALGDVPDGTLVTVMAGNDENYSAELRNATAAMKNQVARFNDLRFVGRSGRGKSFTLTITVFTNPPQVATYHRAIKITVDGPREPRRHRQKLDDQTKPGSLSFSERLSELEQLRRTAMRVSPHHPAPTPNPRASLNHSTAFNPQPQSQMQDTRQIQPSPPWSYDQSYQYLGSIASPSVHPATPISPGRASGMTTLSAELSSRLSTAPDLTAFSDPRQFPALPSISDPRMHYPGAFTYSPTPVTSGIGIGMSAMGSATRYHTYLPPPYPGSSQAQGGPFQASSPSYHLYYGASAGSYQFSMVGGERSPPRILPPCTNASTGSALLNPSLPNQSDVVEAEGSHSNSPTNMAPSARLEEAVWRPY
Target sequence (Q13951 whole entry, looked up, the tested form may be a part): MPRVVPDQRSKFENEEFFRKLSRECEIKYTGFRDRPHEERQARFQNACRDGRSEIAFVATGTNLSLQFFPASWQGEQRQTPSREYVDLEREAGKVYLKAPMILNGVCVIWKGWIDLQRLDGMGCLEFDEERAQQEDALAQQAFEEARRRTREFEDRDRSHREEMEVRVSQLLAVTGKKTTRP
Runt-CBFb FRET: Runt domain-CBFb interaction inhibition; 0.46% of 220,000 active; AID 1496; Q01196+Q13951; Cerulean-Runt/Venus-CBFb FRET ratio 530/480, 1 h; inhibition, % at 20 µM;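 active means inhibition over about 50% at 20 µM in the single-dose screen, limit read from the data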
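test system = Cerulean-Runt domain fusion protein, energy donor | probe or stimulus = Venus-CBFb binding partner, 100 nM | incubation = two 1 h room-temperature incubations shielded from light | detection = fluorescence energy transfer, 422 nm excitation, 530/480 nm emission | measure = loss of energy transfer signal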
FAS-TE inh: blocks the thioesterase domain of human fatty acid synthase. recombinant FAS-TE, OMFH fluorogenic substrate, fluorescence endpoint. inhibition, % at 15 µM. P49327. 0.67% of 360,000 active;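 active means compounds whose normalised, plate-corrected inhibition of enzyme fluorescence in the single-dose primary screen is 50% or more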
RanGTP-Impb inh: disruptors of Ran-importin-beta complex formation – biochemical, FRET, CFP-Ran, YFP-importin-beta, homogeneous, primary screen. cell-free CFP-Ran/YFP-importin-beta FRET ratio. inhibition, % (concentration not given with the values). 1.1% of 300,000 active;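 active means more than half of the replicate wells show a fall in the fluorescence ratio signal beyond about 16%, limit read from the data, passing the limit was not always enough; inconclusive means exactly half of the replicate wells pass the set limit; inactive means fewer than half of replicates pass the limit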
Calpain2 inh: calpain II (pig) inhibition | purified calpain II, fluorogenic peptide substrate, 30 min | inhibition, % at 16 µM | 0.37% of 220,000 active;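 active means inhibition above about 50%, limit read from the data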
Large screens that a line does not name were inactive.

COc1ccc(S(=O)(=O)Nc2cccc3c2O[C@H](CN(C)C(=O)NC(C)C)[C@@H](C)CN([C@H](C)CO)C3=O)cc1	none (no result: Runt-SMMHC FRET, Runt-CBFb FRET, RanGTP-Impb inh, Calpain2 inh)
Cc1ccc2cc(C#N)c(N3CCCN(C(=O)C4CCCO4)CC3)nc2c1C (centres undefined)	Runt-SMMHC FRET 64, RanGTP-Impb inh 50
COCCCNC(=O)COc1cc2c(c3oc(=O)c(C)c(C)c13)CCC(C)(C)O2	none (no result: Runt-SMMHC FRET, Runt-CBFb FRET, Calpain2 inh)
CCC1OC23CCCCC2C(C#N)(C(=N)O3)C1(C#N)C#N (centres undefined)	RanGTP-Impb inh 27.1
Cc1cc(C)nc(SCC(=O)NC2=NN=C(c3ccc(Br)cc3)CS2)n1	RanGTP-Impb inh 38 (no result: Runt-CBFb FRET)
N#Cc1c(-c2ccccc2)c(C#N)c2nc3ccccc3n2c1N	Runt-SMMHC FRET 93.9, Runt-CBFb FRET 82.5
COc1ccc(OCC(NS(=O)(=O)c2ccc(-n3cnnn3)cc2)C(C)C)cc1 (centres undefined)	none (no result: Runt-SMMHC FRET, Runt-CBFb FRET, Calpain2 inh)
N#CC12COC3(CCCCC3C1(C#N)C#N)OC2=N (centres undefined)	RanGTP-Impb inh 33.2
O=C(Nc1ccccc1)c1cnc[nH]1	Runt-CBFb FRET 89
CCN(CC)CCN1C(=O)C(O)=C(C(=O)c2ccc(C)o2)C1c1ccccn1 (centres undefined)	RanGTP-Impb inh 29.0 (no result: Runt-SMMHC FRET, Runt-CBFb FRET, FAS-TE inh, Calpain2 inh)
Cn1c2ccccc2c(=O)c2cc(C#CC3(O)CCCCC3)ccc21	RanGTP-Impb inh 169 (no result: Runt-SMMHC FRET, Runt-CBFb FRET, Calpain2 inh)
COCCCNC(=S)N1CCCN(c2nc3c(C)c(C)ccc3cc2C#N)CC1	RanGTP-Impb inh 43 (no result: Runt-SMMHC FRET, Runt-CBFb FRET)
COc1ccc(C2OC34CCCCC3C(C#N)(C#N)C2(C#N)C(=N)O4)cc1 (centres undefined)	Runt-SMMHC FRET 76.8, RanGTP-Impb inh 43.3
Cc1ccc(C)c(-n2c(=O)c(C#N)cc3c(=O)n4ccccc4nc32)c1	Runt-SMMHC FRET 89.6, RanGTP-Impb inh 107.6
Cc1ccc(-c2c(C#N)c(N)n3c(nc4ccccc43)c2C#N)cc1	Runt-SMMHC FRET 118.0, Runt-CBFb FRET 58.5
N#Cc1c2c(c(NCCOCCO)n3c1nc1ccccc13)CCCC2	Runt-SMMHC FRET 85
O=C(NNC(=O)C1[C@H]2CCCC[C@@H]12)c1ccc(=O)oc1 (some centres undefined)	Runt-SMMHC FRET 82.5
COCCNC(=O)c1ccc(Cn2c(=S)[nH]c3cc4c(cc3c2=O)OCO4)cc1	none
CC(=O)N1CCCN(Cc2cn(-c3cccc(C)c3)nc2-c2cccc(F)c2)CC1	RanGTP-Impb inh inconclusive
Cc1cc(C)c2c(N)c(-c3nc4ccccc4[nH]3)sc2n1	RanGTP-Impb inh 21
COCCCNC(=S)NCCNc1nc2c(C)c(C)ccc2cc1C#N	Runt-SMMHC FRET 64 (no result: RanGTP-Impb inh)
CC(=O)Nc1ccc(NC(=O)COC(=O)c2ccc(S(=O)(=O)N(C)c3ccccc3)cc2)cc1	none (no result: Runt-SMMHC FRET, Runt-CBFb FRET, RanGTP-Impb inh, Calpain2 inh)
CCCOc1ccccc1C1NC(=O)NC(C)=C1C(=O)OCCOC (centres undefined)	none
COc1ccc(S(=O)(=O)N(CC(=O)NC2CCCCC2)c2ccc(F)cc2)cc1	none (no result: Runt-SMMHC FRET, Runt-CBFb FRET, Calpain2 inh)
O=C(O)c1ccccc1-c1ccc(/C=C/c2cc(C(F)(F)F)[nH]c(=O)n2)o1	Runt-SMMHC FRET 87.4, Runt-CBFb FRET 68.5
COc1ccc(OC)c(CN2CCN(Cc3cc(=O)oc4cc(O)ccc34)CC2)c1	RanGTP-Impb inh 61 (no result: Runt-SMMHC FRET, Runt-CBFb FRET, Calpain2 inh)
Cc1ccc(NC(=O)C(=O)NCCN2CCN(S(=O)(=O)c3ccccc3)CC2)cc1C	none
CC(=O)Nc1ccc(N2CCc3c(C)c(C#N)c4nc5ccccc5n4c32)cc1	Runt-SMMHC FRET 81, RanGTP-Impb inh 110 (no result: FAS-TE inh)
Cn1c2ccccc2c(=O)c2ccc(C#CC3(N)CCCCC3)cc21	RanGTP-Impb inh 163 (no result: Runt-SMMHC FRET, Runt-CBFb FRET, Calpain2 inh)
COC(=O)[C@]12CCCCC=C1N(Cc1cccc3ccccc13)C(=O)[C@H](CC(=O)N1CCCC1)C2	none (no result: Runt-SMMHC FRET, Runt-CBFb FRET, RanGTP-Impb inh, Calpain2 inh)
CCOC(=O)C(=COC(=O)c1ccccc1)NC(=O)Cc1ccccc1	none (no result: Runt-SMMHC FRET, Runt-CBFb FRET, RanGTP-Impb inh, Calpain2 inh)
O=C(CSc1cccc[n+]1[O-])c1cc(Cl)ccc1Cl	Calpain2 inh 70
O=C(CSc1cn[nH]n1)Nc1ccccc1F	none (no result: Runt-SMMHC FRET, Runt-CBFb FRET, Calpain2 inh)
Cc1occc1C(=O)N/N=C/C1=C(N2CCOCC2)C(=C\c2ccc(Cl)cc2)/CC1	none
COc1ccc(CCNC(=O)Cc2cc3c(cc2[N+](=O)[O-])OCO3)cc1OC	none (no result: Runt-SMMHC FRET, Runt-CBFb FRET, RanGTP-Impb inh, Calpain2 inh)
COC(=O)C1=CN(Cc2cccs2)C=C(C(=O)OC)C1c1cccc(OC)c1OC	Runt-CBFb FRET 93, RanGTP-Impb inh 71
